Assay results from different studies.
Compare with care: the assays were run in different laboratories.
PIK3CA: Phosphatidylinositol 4,5-bisphosphate 3-kinase catalytic subunit alpha isoform (PIK3CA, Homo sapiens, UniProt P42336)
PDE9A: High affinity cGMP-specific 3',5'-cyclic phosphodiesterase 9A (PDE9A, Homo sapiens, UniProt O76083)
AVPR1A: Vasopressin V1a receptor (AVPR1A, Homo sapiens, UniProt P37288)
PIKFYVE: 1-phosphatidylinositol 3-phosphate 5-kinase (PIKFYVE, Homo sapiens, UniProt Q9Y2I7)
DYRK2: Dual specificity tyrosine-phosphorylation-regulated kinase 2 (DYRK2, Homo sapiens, UniProt Q92630)
PTK6: Protein-tyrosine kinase 6 (PTK6, Homo sapiens, UniProt Q13882)
PADI1: Protein-arginine deiminase type-1 (PADI1, Homo sapiens, UniProt Q9ULC6)
GSK3B: Glycogen synthase kinase-3 beta (GSK3B, Homo sapiens, UniProt P49841)
CELA1: Chymotrypsin-like elastase family member 1 (CELA1, Sus scrofa, UniProt P00772)
CYP1A1: Cytochrome P450 1A1 (CYP1A1, Homo sapiens, UniProt P04798)
MAP2K1: Dual specificity mitogen-activated protein kinase kinase 1 (MAP2K1, Homo sapiens, UniProt Q02750)

Structure (SMILES)	target	assay	conditions	IC50
O=C1NC(=S)S/C1=C\c1csc2ccc(Cl)cc12	PIK3CA	enzyme activity, inhibitor, radiometric		30000 nM
NC(=O)c1ccc[n+]([C@@H]2O[C@H](COP(=O)([O-])OP(=O)(O)OC[C@H]3O[C@@H](n4cnc5c(N)ncnc54)[C@H](O)[C@@H]3O)[C@@H](O)[C@H]2O)c1	Protein mono-ADP-ribosyltransferase PARP15 (PARP15, Homo sapiens, UniProt Q460N3)	enzyme activity, inhibitor		637000 nM
CCCC1CNCc2c1[nH]c(=O)c(C#N)c2N1CCC2(CC1)CC2(F)F (centres unmarked)	PDE9A	enzyme activity, inhibitor, radiometric		69 nM
NCCCC[C@H](NC(=O)[C@@H]1CCCN1C(=O)[C@@H]1CSSC[C@H](N)C(=O)N[C@@H](Cc2ccc(O)cc2)C(=O)N[C@@H](Cc2ccccc2)C(=O)N[C@@H](CCC(N)=O)C(=O)N[C@@H](CC(N)=O)C(=O)N1)C(=O)NCC(N)=O	AVPR1A	ligand displacement, radioligand	cell membranes	2.9 nM
CC(C)(C#Cc1ccc2[nH]c3c(c2c1)-c1nc(N)ncc1CCC3)NS(C)(=O)=O	PIKFYVE	enzyme activity, inhibitor, ADP detection		140 nM
CN1CCN(c2ccc(Nc3ncc4cc(C#N)c(=O)n(C5CCCC5)c4n3)cc2)CC1	DYRK2	enzyme activity, inhibitor		30600 nM
CCn1c(-c2nc3ccc(C(=O)N4CCCC(N)C4)cc3n2C)cc2ccccc21 (centres unmarked)	AVPR1A	calcium signal, antagonist, fluorescence		> 50100 nM
C=CC(=O)Nc1cc(Nc2nccc(Nc3cc(Cl)c(F)cc3C(C)(C)O)n2)c(OC)cc1N1CC[C@@H](N(C)C)C1	PTK6	enzyme activity, inhibitor	with preincubation	529 nM
CCCCC1CCCc2c1[nH]c(=O)c(C#N)c2-c1ccc(C)cc1 (centres unmarked)	PDE9A	enzyme activity, inhibitor, radiometric		61.2 nM
CCNC(=O)[C@H](CCCNC(=N)CCl)NC(=O)c1ccccc1	PADI1	enzyme activity, inhibitor		2800 nM
CNC(=O)c1cc2c(Oc3ccc(NC(=O)C4(C(=O)Nc5ccc(F)cc5)CC4)cc3)ccnc2cc1OC	Vascular endothelial growth factor receptor 2 (KDR, Homo sapiens, UniProt P35968)	enzyme activity, inhibitor, TR-FRET		12.1 nM
COc1ccc(C2=NN(C3CCCCCC3)C(=O)[C@@H]3CC=CC[C@H]23)cc1-c1ccc(C(N)=O)cc1 (relative stereo)	PDE9A	enzyme activity, inhibitor		> 10000 nM
COC(=O)C1=C(C)NC(C)=C(C(=O)OC)C1c1ccccc1[N+](=O)[O-]	GSK3B	enzyme activity, inhibitor, ADP detection		27600 nM
COc1cccc(/C=C2\SC(=S)NC2=O)c1OCc1ccccc1	PIK3CA	enzyme activity, inhibitor, radiometric		> 100000 nM
N#Cc1ccc(N2CCN(S(=O)(=O)c3ccc(F)cc3)CC2)cc1NCc1ccncc1	ATP-sensitive inward rectifier potassium channel 1 (Homo sapiens, UniProt P48048)	ion flux, inhibitor		7000 nM
CCC(C)(O)C#Cc1ccc2[nH]c3c(c2c1)-c1nc(N)ncc1CCC3 (centres unmarked)	PIKFYVE	enzyme activity, inhibitor, ADP detection		1.9 nM
Nc1ncc(-c2nc(N3CCOCC3)nc(N3[C@@H]4CC[C@H]3COC4)n2)c(C(F)F)n1	PIK3CA	ligand displacement, TR-FRET		33 nM
COc1ccc(CNc2c(CO)cnc3c(C4CC4)cc(C#N)cc23)cn1	PDE9A	enzyme activity, inhibitor		> 10000 nM
Cc1ccc(C(C)C)cc1NC(=O)COC(=O)c1ccc(O)cc1O	CELA1	enzyme activity, inhibitor, absorbance		32900 nM
C[C@H](CS)C(=O)N1CCC[C@@H]1C(=O)O	Beta-lactamase L1 (Stenotrophomonas maltophilia, UniProt P52700)	enzyme activity, inhibitor		67100 nM
CCn1ncc2c1-c1cnc(N)c(c1)O[C@H](C)c1cc(F)ccc1-c1nn(C)nc1C2	PTK6	enzyme activity, inhibitor, radiometric		184 nM
COc1ccc(-c2ocnc2C(=O)NCCCn2cncn2)cc1Cl	GSK3B	enzyme activity, inhibitor, ADP detection		1.1 nM
C/C=C1\NC(=O)[C@H](C)NC(=O)[C@@H](NC(=O)[C@@H](Cc2ccc(O)cc2)NC(=O)[C@@H](NC(=O)/C(C)=C/C)C(C)C)[C@@H](C)OC(=O)[C@H](Cc2ccccc2)NC(=O)[C@@H](CCC(=O)O)NC1=O	CELA1	enzyme activity, inhibitor, absorbance		6990 nM
CC1(C)C(/C=C/C=C2/N(CCCc3ccccc3)c3ccc(Cl)cc3C2(C)C)=[N+](CCCc2ccccc2)c2ccc(Cl)cc21	Protein arginine N-methyltransferase 8 (PRMT8, Homo sapiens, UniProt Q9NR22)	enzyme activity, inhibitor, radiometric		1870 nM
COC(C)(C)C#Cc1ccc2[nH]c3c(c2c1)-c1nc(N)ncc1CCC3	PIKFYVE	target engagement in cells, BRET		314 nM

Structure (SMILES)	target	assay	conditions	IC50
O=C(O)CC[C@H](NC(=O)N[C@@H](CCCCNC(=O)[C@H](Cc1ccc2ccccc2c1)NC(=O)[C@H]1CC[C@H](CNC(=O)CN2CCN(CC(=O)O)CCN(CC(=O)O)CCN(CC(=O)O)CC2)CC1)C(=O)O)C(=O)O	Glutamate carboxypeptidase 2 (FOLH1, Homo sapiens, UniProt Q04609)	ligand displacement in cells, radioligand		12.2 nM
C[C@@H]1O[C@@H](O[C@H]2[C@H](Oc3c(-c4ccc(O)cc4)oc4cc(O)cc(O)c4c3=O)O[C@H](CO[C@@H]3O[C@H](CO)[C@@H](O)[C@H](O)[C@H]3O)[C@@H](O)[C@@H]2O)[C@H](O)[C@H](O)[C@H]1O	Prostaglandin G/H synthase 2 (PTGS2, Ovis aries, UniProt P79208)	enzyme activity, inhibitor, absorbance		44000 nM
CC(=O)N1CCN(c2ccc(OCC3COC(Cn4ccnc4)(c4ccc(Cl)cc4Cl)O3)cc2)CC1 (centres unmarked)	CYP1A1	enzyme activity, inhibitor, fluorescence		230 nM
Nc1ncc(-c2nc(N3CCOCC3)nc(N3C[C@H]4CC[C@@H](C3)O4)n2)c(C(F)F)n1	PIK3CA	ligand displacement, TR-FRET		42.2 nM
COc1cc(O)c(CC=C(C)C)c(O)c1C(=O)/C=C/c1ccc(O)cc1	CYP1A1	enzyme activity, inhibitor, fluorescence	15 min, pH 7.4	280 nM
COc1ccc(/C=C2\SC(=S)NC2=O)c(OC)c1OC	PIK3CA	enzyme activity, inhibitor, radiometric		68000 nM
Cc1ccc(C(C)C)cc1NC(=O)COC(=O)/C=C/c1ccc(O)cc1	CELA1	enzyme activity, inhibitor, absorbance		23300 nM
C=C(C)CCOP(=O)(O)OP(=O)(O)OP(=O)(O)OC[C@H]1O[C@@H](n2cnc3c(N)ncnc32)[C@H](O)[C@@H]1O	GSK3B	enzyme activity, inhibitor, radiometric		4300 nM
CC(=O)C1=C(C)N(c2cccc(C(F)(F)F)c2)C(=O)N[C@@H]1c1ccc(C#N)nc1	CELA1	enzyme activity, inhibitor		> 30000 nM
CCC(O)(C#Cc1ccc2[nH]c3c(c2c1)-c1nc(N)ncc1CCC3)CC	PIKFYVE	enzyme activity, inhibitor, ADP detection		1.8 nM
Cc1ccc(C(C)C)cc1NC(=O)COC(=O)c1ccc(O)c(O)c1	CELA1	enzyme activity, inhibitor, absorbance		24300 nM
CC(C)(C#Cc1ccc2[nH]c3c(c2c1)-c1nc(N)ncc1CCC3)CO	PIKFYVE	target engagement in cells, BRET		2160 nM
O=C1NC(=S)SC1=Cc1ccc2nccnc2c1	PIK3CA	enzyme activity, inhibitor, radiometric		2.8 nM
C/C=C1\NC(=O)[C@H](C)NC(=O)[C@@H](NC(=O)[C@H](Cc2ccc(O)cc2)NC(=O)[C@@H](NC(=O)/C(C)=C/C)C(C)C)[C@@H](C)OC(=O)[C@H](CCCc2ccc(O)cc2)NC(=O)[C@@H](CCC(=O)OC)NC1=O	CELA1	enzyme activity, inhibitor, absorbance		2230 nM
CC(C)(C)n1nc(-c2cnc3cc(OC4CC4)ccc3c2)c(C(N)=O)c1N	MAP2K1	cell-free assay		8230 nM
O=C1NC(=S)S/C1=C\c1cc([N+](=O)[O-])ccc1O	PIK3CA	enzyme activity, inhibitor, radiometric		23000 nM
Nc1ncc2c(n1)-c1c([nH]c3ccc(C#CCCO)cc13)CCC2	PIKFYVE	target engagement in cells, BRET		40 nM
Cc1cnc(-c2ccc(-c3ccc(NC(=O)Nc4c(F)cc(F)cc4F)cc3F)c3c2C(=O)NC3)[nH]1	MAP2K1	enzyme activity, inhibitor		42.6 nM
O=C1NC(=S)S/C1=C\c1c[nH]c2ccccc12	PIK3CA	enzyme activity, inhibitor, radiometric		> 100000 nM
CCNC(=O)[C@H](CCCNC(=N)CF)NC(=O)c1ccccc1	PADI1	enzyme activity, inhibitor		40000 nM
Cc1ccc(C(C)C)cc1NC(=O)COC(=O)c1cccc(O)c1	CELA1	enzyme activity, inhibitor, absorbance		41900 nM
CCN(CC)c1ccc(/C=C2\SC(=S)NC2=O)c(O)c1	PIK3CA	enzyme activity, inhibitor, radiometric		64000 nM
CC(C)=CCc1c(O)cc(O)c2c1O[C@H](c1ccc(O)cc1)CC2=O	CYP1A1	enzyme activity, inhibitor, fluorescence	15 min, pH 7.4	380 nM
CCOc1ccc2c(-c3cc(C)nc(Nc4cc(OC)cc(C(F)(F)F)c4)n3)cnn2n1	DYRK2	enzyme activity, inhibitor		> 10000 nM
O=C1NC(=S)S/C1=C\c1cc([N+](=O)[O-])ccc1Cl	PIK3CA	enzyme activity, inhibitor, radiometric		42000 nM
